From ChEMBL document CHEMBL4359929, “Piperidine and piperazine inhibitors of fatty acid amide hydrolase targeting excitotoxic pathology” (Bioorg Med Chem, 2019)
The source made the active and inactive calls. The rule behind the calls is not given here.

Tests used:
[1] = target: T1, Fatty-acid amide hydrolase 1 (Homo sapiens, UniProt O00519); assay: Inhibition of human recombinant MBP-tagged FAAH expressed in Escherichia coli cells using AAMCA as substrate incubated for 15 mins followed by substrate addition and measured after every 20 mins for 4 hrs by fluorescence based assay
T1 sequence (O00519 whole entry): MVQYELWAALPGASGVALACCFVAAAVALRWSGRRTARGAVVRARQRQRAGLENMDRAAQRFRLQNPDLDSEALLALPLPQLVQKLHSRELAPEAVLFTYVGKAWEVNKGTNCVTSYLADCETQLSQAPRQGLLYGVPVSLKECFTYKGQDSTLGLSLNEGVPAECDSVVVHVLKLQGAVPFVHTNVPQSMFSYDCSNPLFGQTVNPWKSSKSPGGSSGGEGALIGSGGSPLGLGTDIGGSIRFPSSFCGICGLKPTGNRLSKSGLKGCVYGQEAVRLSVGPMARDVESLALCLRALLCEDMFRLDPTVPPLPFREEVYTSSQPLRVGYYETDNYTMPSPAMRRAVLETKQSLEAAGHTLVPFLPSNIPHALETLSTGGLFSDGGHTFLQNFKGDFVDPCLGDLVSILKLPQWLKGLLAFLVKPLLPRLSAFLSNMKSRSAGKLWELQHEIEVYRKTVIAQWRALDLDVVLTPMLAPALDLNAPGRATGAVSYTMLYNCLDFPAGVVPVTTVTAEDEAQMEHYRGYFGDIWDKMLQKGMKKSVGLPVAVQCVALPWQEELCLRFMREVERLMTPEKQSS
In short: (§1)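 Fluorescent enzyme assay in throughput format. Human recombinant FAAH or purified rat FAAH used arachidonoyl 7-amino-4-methylcoumarin amide as substrate; human recombinant MGL was run by a similar fluorometric procedure.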

[2] = target: T2, Fatty-acid amide hydrolase 1 (Rattus norvegicus, UniProt P97612); assay: Inhibition of rat recombinant His/GST-tagged FAAH expressed in Escherichia coli cells using AAMCA as substrate incubated for 15 mins followed by substrate addition and measured after every 20 mins for 4 hrs by fluorescence based assay; in short: as §1
T2 sequence (P97612 whole entry): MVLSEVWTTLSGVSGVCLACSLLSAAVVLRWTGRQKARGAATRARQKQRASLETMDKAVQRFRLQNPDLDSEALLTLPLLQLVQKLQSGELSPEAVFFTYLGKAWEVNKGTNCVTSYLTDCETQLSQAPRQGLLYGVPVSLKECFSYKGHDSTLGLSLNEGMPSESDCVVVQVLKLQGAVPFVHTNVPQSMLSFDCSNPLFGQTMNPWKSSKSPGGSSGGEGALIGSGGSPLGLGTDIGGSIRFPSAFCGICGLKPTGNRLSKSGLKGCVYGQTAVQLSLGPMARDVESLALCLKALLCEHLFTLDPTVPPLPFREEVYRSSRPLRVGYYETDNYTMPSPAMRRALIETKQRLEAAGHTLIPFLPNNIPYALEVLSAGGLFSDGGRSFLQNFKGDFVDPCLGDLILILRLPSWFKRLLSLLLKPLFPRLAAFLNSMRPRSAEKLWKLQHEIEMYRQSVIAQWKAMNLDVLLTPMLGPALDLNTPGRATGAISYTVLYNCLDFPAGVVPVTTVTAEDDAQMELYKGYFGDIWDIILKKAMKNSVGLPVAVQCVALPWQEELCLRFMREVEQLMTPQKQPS

[3] = target: T3, Monoglyceride lipase (Homo sapiens, UniProt Q99685); assay: Inhibition of human recombinant His-tagged MGL expressed in Escherichia coli BL21 DE3 cells using AHMMCE as substrate preincubated with enzyme for 15 mins followed by substrate addition and measured after every 15 mins for 3 hrs by fluorescence based assay; in short: as §1
T3 sequence (Q99685 whole entry): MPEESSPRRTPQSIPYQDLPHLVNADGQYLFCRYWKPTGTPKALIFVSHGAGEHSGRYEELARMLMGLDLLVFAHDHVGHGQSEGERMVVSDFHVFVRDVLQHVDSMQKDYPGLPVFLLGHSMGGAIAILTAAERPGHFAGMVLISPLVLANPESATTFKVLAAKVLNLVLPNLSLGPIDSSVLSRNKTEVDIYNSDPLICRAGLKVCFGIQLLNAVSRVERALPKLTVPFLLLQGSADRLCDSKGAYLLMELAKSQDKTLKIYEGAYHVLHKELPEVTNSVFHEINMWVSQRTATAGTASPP

[4] = Stability in human liver microsomes assessed as half life; type: ADME, Microsome
In short: (§2)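 Stability assessed as half-life in human, rat and mouse plasma and gastric fluid, and in human, rat and mouse liver microsomal preparations.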

[5] = Stability in rat liver microsomes assessed as half life; type: ADME, Microsome; in short: as §2
[6] = Stability in mouse liver microsomes assessed as half life; type: ADME, Microsome; in short: as §2
[7] = Stability in human plasma assessed as half life; type: ADME, cell-free; in short: as §2
[8] = Stability in rat plasma assessed as half life; type: ADME, cell-free; in short: as §2
[9] = Stability in mouse plasma assessed as half life; type: ADME, cell-free; in short: as §2
[10] = Stability in human gastric fluid assessed as half life; type: ADME, tissue-based, Gastric juice; in short: as §2
[11] = Stability in rat gastric fluid assessed as half life; type: ADME, tissue-based, Gastric juice; in short: as §2
[12] = Stability in mouse gastric fluid assessed as half life; type: ADME, tissue-based, Gastric juice; in short: as §2
[13] = species on record: Homo sapiens; assay: Selectivity ratio of IC50 for human recombinant His-tagged MGL expressed in Escherichia coli BL21 DE3 cells to IC50 for human recombinant MBP-tagged FAAH expressed in Escherichia coli cells by fluorescence based assay
[14] = species on record: Homo sapiens; assay: Selectivity ratio of IC50 for human full length ABHD6 expressed in Escherichia coli cells to IC50 for human recombinant MBP-tagged FAAH expressed in Escherichia coli cells by fluorescence based assay
[15] = target: Cannabinoid receptor 1 (Rattus norvegicus) (UniProt P20272); assay: Displacement of [3H]CP55940 from CB1 receptor in rat brain by competition-equilibrium binding analysis; type: tissue-based
In short: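 Rat brain membranes as CB1 source; competition-equilibrium binding against [3H]CP-55,940.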
Target sequence in this assay (P20272 whole entry): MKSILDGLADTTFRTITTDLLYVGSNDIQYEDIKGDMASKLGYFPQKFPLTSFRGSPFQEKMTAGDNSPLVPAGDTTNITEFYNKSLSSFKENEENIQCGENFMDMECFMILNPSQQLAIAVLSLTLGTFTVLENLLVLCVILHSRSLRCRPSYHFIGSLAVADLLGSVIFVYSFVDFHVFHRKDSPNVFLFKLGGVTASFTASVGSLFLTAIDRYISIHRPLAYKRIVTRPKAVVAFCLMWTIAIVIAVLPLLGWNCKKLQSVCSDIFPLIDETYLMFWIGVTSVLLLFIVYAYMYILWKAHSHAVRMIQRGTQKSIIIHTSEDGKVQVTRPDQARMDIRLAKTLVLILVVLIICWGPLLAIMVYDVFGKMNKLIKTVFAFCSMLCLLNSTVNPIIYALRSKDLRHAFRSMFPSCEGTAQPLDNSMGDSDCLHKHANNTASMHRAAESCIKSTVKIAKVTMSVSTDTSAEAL

[16] = target: Cannabinoid receptor 2 (Mus musculus) (UniProt P47936); assay: Displacement of [3H]CP55940 from mouse CB2 receptor expressed in HEK293 cells by competition-equilibrium binding analysis; type: cell-based
Chain of Cannabinoid receptor 2 (Mus musculus) (P47936 whole entry): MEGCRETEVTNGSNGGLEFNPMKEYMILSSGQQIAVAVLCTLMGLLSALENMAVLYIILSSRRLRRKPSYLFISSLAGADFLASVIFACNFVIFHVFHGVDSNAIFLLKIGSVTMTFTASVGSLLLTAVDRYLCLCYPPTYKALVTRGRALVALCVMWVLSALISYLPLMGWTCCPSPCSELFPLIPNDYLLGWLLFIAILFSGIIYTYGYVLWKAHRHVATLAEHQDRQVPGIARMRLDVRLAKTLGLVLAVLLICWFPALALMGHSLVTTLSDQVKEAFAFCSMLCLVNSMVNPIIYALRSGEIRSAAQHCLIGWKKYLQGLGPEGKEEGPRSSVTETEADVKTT
In short: (§3)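 HEK293 cell membranes expressing mouse or human CB2; competition-equilibrium binding against [3H]CP-55,940.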

[17] = target: Cannabinoid receptor 2 (Homo sapiens) (UniProt P34972); assay: Displacement of [3H]CP55940 from human CB2 receptor expressed in HEK293 cells by competition-equilibrium binding analysis; type: cell-based; in short: as §3
Chain of Cannabinoid receptor 2 (Homo sapiens) (P34972 whole entry): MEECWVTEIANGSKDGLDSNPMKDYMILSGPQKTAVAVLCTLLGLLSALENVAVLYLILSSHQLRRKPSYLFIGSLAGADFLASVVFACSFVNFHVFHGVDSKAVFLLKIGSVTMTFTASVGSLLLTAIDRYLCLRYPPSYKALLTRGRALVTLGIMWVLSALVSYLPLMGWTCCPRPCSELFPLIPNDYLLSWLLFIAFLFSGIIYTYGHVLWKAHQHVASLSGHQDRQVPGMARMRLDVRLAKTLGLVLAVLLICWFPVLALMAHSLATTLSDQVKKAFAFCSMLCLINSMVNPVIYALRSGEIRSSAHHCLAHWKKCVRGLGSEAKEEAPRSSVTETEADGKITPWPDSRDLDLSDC

[18] = Selectivity ratio of IC50 for human recombinant His-tagged MGL expressed in Escherichia coli BL21 DE3 cells to IC50 for rat recombinant His/GST-tagged FAAH expressed in Escherichia coli cells by fluorescence based assay
[19] = Selectivity ratio of IC50 for human full length ABHD6 expressed in Escherichia coli cells to IC50 for rat recombinant His/GST-tagged FAAH expressed in Escherichia coli cells by fluorescence based assay
[20] = target: Cannabinoid receptor 1 (Rattus norvegicus) (UniProt P20272); assay: Displacement of [3H]CP55940 from CB1 receptor in rat brain by competition-equilibrium binding analysis
Target sequence in this assay (P20272 whole entry, looked up): as the sequence (P20272 whole entry) above

Structure (SMILES)	IC50 [1]	IC50 [2]	IC50 [3]	half-life [4]	half-life [5]	half-life [6]	half-life [7]	half-life [8]	half-life [9]	half-life [10]	half-life [11]	half-life [12]	Ratio IC50 [13]	Ratio IC50 [14]	Activity [15]	Activity [16]	Activity [17]	Ratio IC50 [18]	Ratio IC50 [19]	Activity [20]
N#Cc1ccc(C2CCN(C(=O)Oc3cccc(N4CCS(=O)(=O)CC4)c3)CC2)cc1	22.7 nM	9.9 nM	> 1000 nM	15 to 25 min	15 to 25 min	15 to 25 min	> 60 min	> 60 min	> 60 min	> 60 min	> 60 min	> 60 min	> 1000	> 1000	inactive	inactive	inactive	> 1000	> 1000	inactive
O=C(Oc1cccc(N2CCS(=O)(=O)CC2)c1)N1CCC(c2ccccc2)CC1	8 nM	6 nM	> 1000 nM	15 to 25 min	15 to 25 min	15 to 25 min	> 60 min	> 60 min	> 60 min	> 60 min	> 60 min	> 60 min	> 1000	> 1000	inactive	inactive	inactive	> 1000	> 1000	inactive
COc1ccc(N2CCN(C(=O)Oc3cccc(N4CCOCC4)c3)[C@H](C)C2)cc1	4.1 nM	5.2 nM	> 1000 nM	15 to 25 min	15 to 25 min	15 to 25 min	> 60 min	> 60 min	> 60 min	> 60 min	> 60 min	> 60 min	> 1000	> 1000	inactive	inactive	inactive	> 1000	> 1000	inactive
CN1CCN(c2cccc(OC(=O)N3CCC(c4ccc(F)cc4)CC3)c2)CC1	33.2 nM	9.4 nM	> 1000 nM	15 to 25 min	15 to 25 min	15 to 25 min	> 60 min	> 60 min	> 60 min	> 60 min	> 60 min	> 60 min	> 1000	> 1000	inactive	inactive	inactive	> 1000	> 1000	inactive
CC1CN(c2ccccc2)CCN1C(=O)Oc1cccc(N2CCS(=O)(=O)CC2)c1 (stereo not given)	2.6 nM	5.5 nM	> 1000 nM	15 to 25 min	15 to 25 min	15 to 25 min	> 60 min	> 60 min	> 60 min	> 60 min	> 60 min	> 60 min	> 1000	> 1000	inactive	inactive	inactive	> 1000	> 1000	inactive
O=C(Oc1cccc(N2CCS(=O)(=O)CC2)c1)N1CCC(c2ccc(OC(F)(F)F)cc2)CC1	3.7 nM	4 nM	> 1000 nM	15 to 25 min	15 to 25 min	15 to 25 min	> 60 min	> 60 min	> 60 min	> 60 min	> 60 min	> 60 min	> 1000	> 1000	inactive	inactive	inactive	> 1000	> 1000	inactive
O=C(Oc1cccc(N2CCS(=O)(=O)CC2)c1)N1CCN(c2ccccc2)CC1	15 nM	8 nM	> 1000 nM	15 to 25 min	15 to 25 min	15 to 25 min	> 60 min	> 60 min	> 60 min	> 60 min	> 60 min	> 60 min	> 1000	> 1000	inactive	inactive	inactive	> 1000	> 1000	inactive
O=C(Oc1cccc(N2CCS(=O)(=O)CC2)c1)N1CCN(Cc2cccc(-c3ccccc3)c2)CC1	1.9 nM	2.1 nM	> 1000 nM	15 to 25 min	15 to 25 min	15 to 25 min	> 60 min	> 60 min	> 60 min	> 60 min	> 60 min	> 60 min	> 1000	> 1000	inactive	inactive	inactive	> 1000	> 1000	inactive
COc1ccc(C2CCN(C(=O)Oc3cccc(N4CCS(=O)(=O)CC4)c3)CC2)cc1	6.3 nM	2.61 nM	> 1000 nM	15 to 25 min	15 to 25 min	15 to 25 min	> 60 min	> 60 min	> 60 min	> 60 min	> 60 min	> 60 min	> 1000	> 1000	inactive	inactive	inactive	> 1000	> 1000	inactive
